In ChEMBL document CHEMBL1132709, “Novel cyclopropapyrroloindole derivative (AT-3510) bearing methoxycarbonyl and trifluoromethyl groups” (J Med Chem, 1999):
In brackets after ≈: the same amount, converted by molar mass.

Experiments:
[1] = tested on: Mus musculus; experiment: In vivo antitumor activity (0.800 mg/kg) is the measure of tumor growth inhibition of human tumor xenograft NUGC-3 (stomach) implanted sc in mice.; format: functional
Summary of the method: (§1)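 Tumor fragments (2–3 mm3) implanted sc into female BALB/cA Jcl-nu mice on day 0; single iv dose given once tumor volume reached about 100 mm3. Read-out is maximum tumor growth inhibition, as percentage versus untreated group.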

[2] = tested on: Mus musculus; experiment: In vivo antitumor activity (0.845 mg/kg) is the measure of tumor growth inhibition of human tumor xenograft DLD-1 (colon) implanted sc in mice.; format: functional; summary of the method: as §1
[3] = tested on: Mus musculus; experiment: In vivo antitumor activity (0.845 mg/kg) is the measure of tumor growth inhibition of human tumor xenograft HCT116 (colon) implanted sc in mice.; format: functional; summary of the method: as §1
[4] = tested on: Mus musculus; experiment: In vivo antitumor activity is the measure of tumor growth inhibition of Colon 26 murine […] cells.; format: functional
Summary of the method: (§2)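 Colon 26 cells (10^6/mouse) inoculated sc into male CDF1 mice on day 0; single iv dose on day 7. Tumor growth inhibition expressed as percentage versus untreated group.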

[5] = tested on: Mus musculus; experiment: In vivo concentration required to inhibit the Colon 26 murine […] cell growth by 50%; format: functional
[6] = Ratio between max dose within 10% body weight loss and tumor growth inhibition; format: functional
Summary of the method: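 Ratio of maximum dose within 10% body weight loss to the dose giving 50% tumor growth inhibition, in sc Colon 26-bearing mice dosed iv.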

[7] = tested on: Mus musculus; experiment: In vivo antitumor activity (3.13 mg/kg) is the measure of tumor growth inhibition of human tumor xenograft DLD-1 (colon) implanted sc in mice.; format: functional; summary of the method: as §1
[8] = tested on: Mus musculus; experiment: In vivo antitumor activity (3.13 mg/kg) is the measure of tumor growth inhibition of human tumor xenograft HCT116 (colon) implanted sc in mice.; format: functional; summary of the method: as §1
[9] = tested on: Mus musculus; experiment: In vivo antitumor activity (3.13 mg/kg) is the measure of tumor growth inhibition of human tumor xenograft NUGC-3 (stomach) implanted sc in mice.; format: functional; summary of the method: as §1
[10] = tested on: Mus musculus; experiment: In vivo antitumor activity (3.13 mg/kg) is the measure of tumor growth inhibition of human tumor xenograft WiDr (colon) implanted sc in mice.; format: functional; summary of the method: as §1
[11] = tested on: Mus musculus; experiment: In vivo antitumor activity (0.0884 mg/Kg) is the measure of tumor growth inhibition of colon 26 murine […] cells.; format: functional; summary of the method: as §2
[12] = tested on: Mus musculus; experiment: In vivo concentration required to inhibit the colon 26 murine […] cell growth by 50%; format: functional
[13] = tested on: HeLa; experiment: Concentration required to inhibit the growth of HeLaS3 human uterine cervix carcinoma cells by 50%; format: functional, cell-based
[14] = tested on: Mus musculus; experiment: In vivo antitumor activity (1 mg/Kg) is the measure of tumor growth inhibition of colon 26 murine […] cells.; format: functional
Summary of the method: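 Colon 26 cells (10^6/mouse) inoculated sc into male CDF1 mice on day 0; drug given iv on day 7. Read-out is percentage tumor growth inhibition versus the untreated group.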

[15] = tested on: Mus musculus; experiment: In vivo antitumor activity (0.125 mg/Kg) is the measure of increase in life span of mice bearing P388 murine leukemia cells; format: functional
[16] = tested on: Mus musculus; experiment: In vivo antitumor activity (0.125 mg/Kg) is the measure of tumor growth inhibition in mice bearing S180 murine sarcoma cells; format: functional, CCRF S-180
[17] = tested on: P338; experiment: In vitro concentration required to inhibit the growth of […] murine leukemia cells by 50%; format: functional, cell-based; settings: Mus musculus
[18] = tested on: Mus musculus; experiment: In vivo antitumor activity (0.584 mg/kg) is the measure of tumor growth inhibition of human tumor xenograft WiDr (colon) implanted sc in mice.; format: functional
Summary of the method: (§3)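 Tumor fragments (2–3 mm3) implanted sc into female BALB/cA Jcl-nu mice on day 0. A single iv dose was given once tumor volume reached about 100 mm3. Read-out is percentage of maximum tumor growth inhibition versus the untreated group.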

[19] = tested on: Mus musculus; experiment: In vivo antitumor activity (0.584 mg/kg) is the measure of tumor growth inhibition of human tumor xenograft HCT116 (colon) implanted sc in mice.; format: functional; summary of the method: as §3
[20] = tested on: Mus musculus; experiment: In vivo antitumor activity (0.584 mg/kg) is the measure of tumor growth inhibition of human tumor xenograft NUGC-3 (stomach) implanted sc in mice.; format: functional; summary of the method: as §3
[21] = tested on: Mus musculus; experiment: In vivo antitumor activity (0.584 mg/kg) is the measure of tumor growth inhibition of human tumor xenograft DLD-1 (colon) implanted sc in mice.; format: functional; summary of the method: as §3
[22] = tested on: Mus musculus; experiment: In vivo antitumor activity (0.716 mg/kg) is the measure of tumor growth inhibition of human tumor xenograft NUGC-3 (stomach) implanted sc in mice.; format: functional; summary of the method: as §3
[23] = tested on: Mus musculus; experiment: In vivo antitumor activity (1 mg/kg) is the measure of tumor growth inhibition of human tumor xenograft DLD-1 (colon) implanted sc in mice.; format: functional; summary of the method: as §3
[24] = tested on: Mus musculus; experiment: In vivo antitumor activity (1 mg/kg) is the measure of tumor growth inhibition of human tumor xenograft HCT116 (colon) implanted sc in mice.; format: functional; summary of the method: as §3
[25] = tested on: Mus musculus; experiment: In vivo antitumor activity (1 mg/kg) is the measure of tumor growth inhibition of human tumor xenograft WiDr (colon) implanted sc in mice.; format: functional; summary of the method: as §3

For `COC(=O)c1c(C(F)(F)F)[nH]c2c(OC(=O)N3CCN(C)CC3)cc3c(c12)[C@H](CCl)CN3C(=O)c1cc2cc(NC(=O)c3cc4ccccc4cn3)ccc2[nH]1`, the TGI [1] was 97%, the TGI [2] was 76% and the TGI [3] was 77%. It also gave a TGI [4] of 93%, a TGI50 [5] of 0.082 mg/kg and a Ratio [6] of 6.1.
For `COC(=O)c1c(C(F)(F)F)[nH]c2c(OC(=O)N3CCN(C)CC3)cc3c(c12)[C@H](CCl)CN3C(=O)c1cc2cc(NC(=O)c3cc4cccc(OC)c4o3)ccc2[nH]1`, the TGI [7] was 83%, the TGI [8] was 90% and the TGI [9] was 100%. The TGI [10] was 86%, the TGI [4] was 95% and the TGI50 [5] was 0.265 mg/kg. For the same molecule, the Ratio [6] was 7.6.
For `Cc1c[nH]c2c1[C@@]13C[C@@H]1CN(C(=O)c1cc4cc(NC(=O)c5cc6ccccc6o5)ccc4[nH]1)C3=CC2=O` [ADOZELESIN], the TGI [11] was 79%, the TGI50 [12] was 0.0444 mg/kg and the Ratio [6] was 2. For the same molecule, the IC50 [13] was 0.0364 ng/mL (≈ 0.0724 nM).
With `COC(=O)c1c(C(F)(F)F)[nH]c2c(O)cc3c(c12)[C@H](CCl)CN3C(=O)c1cc2cc(-c3cc4ccccc4o3)ccc2[nH]1` (racemic) the TGI [14] was 84% and the IC50 [13] was 3.6 ng/mL (≈ 5.92 nM).
With `Cc1c[nH]c2c1[C@@]13C[C@@H]1CN(C(=O)c1cc4cc(NC(=O)c5cc6ccccc6[nH]5)ccc4[nH]1)C3=CC2=O` (racemic) the ILS [15] was 210%, the TGI [16] was 86% and the IC50 [17] was 0.028 ng/mL (≈ 0.0558 nM).
In the case of `CCN(CC)c1ccc2cc(C(=O)Nc3ccc4[nH]c(C(=O)N5C[C@@H](CCl)c6c5cc(OC(=O)Nc5ccccc5)c5[nH]cc(C)c65)cc4c3)oc2c1` [CARZELESIN], the TGI [18] is reported as 56%, the TGI [19] is reported as 82% and the TGI [20] is reported as 98%. For the same molecule, the TGI [21] was 79%.
Molecule `COC(=O)c1c(C)[nH]c2c(OC(=O)N3CCN(C)CC3)cc3c(c12)[C@H](CBr)CN3C(=O)c1cc2cc(OC)c(OC)c(OC)c2[nH]1` [PIBROZELESIN] has a TGI [22] of 91%, a TGI [23] of 65% and a TGI [24] of 73%. It also gave a TGI [25] of 59% and a Ratio [6] of 3.4.
